In ChEMBL document CHEMBL4689842, “EUbOPEN Chemogenomics Library wave 1” (2021):

Tested on: Fibroblast
Assay: Multiplex assay against human fibroblast
Assay type: toxicity, cell-based
In short: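 Cells stained live at seeding with Hoechst33342, BioTracker Green Microtubule Cytoskeleton Dye, MitoTracker Red and Annexin V Alexa Fluor 680 were imaged on a CQ1 microscope at 37°C and 5% CO2 after compound addition. Their classification by CellPathfinder machine-learning gating ran from Hoechst high-intensity objects versus normal cells, to healthy, pyknosed or fragmented nuclei among normal cells, to mitotic or apoptotic among pyknosed cells. Tubulin, mitochondrial-mass and membrane-permeability phenotypes are per cents of healthy-nucleus cells.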

[1] = 12 h, 1 µM, compound concentration 1 uM, replicate 1
[2] = 12 h, 1 µM, compound concentration 1 uM, replicate 2
[3] = 12 h, 10 µM, compound concentration 10 uM, replicate 1
[4] = 12 h, 10 µM, compound concentration 10 uM, replicate 2
[5] = 24 h, 1 µM, compound concentration 1 uM, replicate 1
[6] = 24 h, 1 µM, compound concentration 1 uM, replicate 2
[7] = 24 h, 10 µM, compound concentration 10 uM, replicate 1
[8] = 24 h, 10 µM, compound concentration 10 uM, replicate 2
[9] = 48 h, 1 µM, compound concentration 1 uM, replicate 1
[10] = 48 h, 1 µM, compound concentration 1 uM, replicate 2
[11] = 48 h, 10 µM, compound concentration 10 uM, replicate 1
[12] = 48 h, 10 µM, compound concentration 10 uM, replicate 2

O=C1NC(=O)C(c2cnc3ccccn23)=C1c1cn2c3c(cc(F)cc13)CN(C(=O)N1CCCCC1)CC2 [LY-2090314]
Population Apoptotic (%) [1]: 60%
Population Fragmented Nuclei (%) [1]: 16%
Population Healthy Nuclei (%) [1]: 32%
Population Hoechst High Intensity Objects (%) [1]: 11%
Population Membrane Permeable-Phenotype (%) [1]: 29%
Population Mitochondria Different-Phenotype (%) [1]: 22%
Population Mitotic Cells (%) [1]: 40%
Population Normal (%) [1]: 88%
Population Pyknosed Nuclei (%) [1]: 51%
Population Tubulin-Different-Phenotype (%) [1]: 89%
Total Cell Count [1]: 166
Population Apoptotic (%) [2]: 80%
Population Fragmented Nuclei (%) [2]: 3%
Population Healthy Nuclei (%) [2]: 87%
Population Hoechst High Intensity Objects (%) [2]: 12%
Population Membrane Permeable-Phenotype (%) [2]: 6%
Population Mitochondria Different-Phenotype (%) [2]: 16%
Population Mitotic Cells (%) [2]: 20%
Population Normal (%) [2]: 87%
Population Pyknosed Nuclei (%) [2]: 9%
Population Tubulin-Different-Phenotype (%) [2]: 22%
Total Cell Count [2]: 85
Population Apoptotic (%) [3]: 61%
Population Fragmented Nuclei (%) [3]: 23%
Population Healthy Nuclei (%) [3]: 31%
Population Hoechst High Intensity Objects (%) [3]: 6%
Population Membrane Permeable-Phenotype (%) [3]: 50%
Population Mitochondria Different-Phenotype (%) [3]: 26%
Population Mitotic Cells (%) [3]: 38%
Population Normal (%) [3]: 93%
Population Pyknosed Nuclei (%) [3]: 44%
Population Tubulin-Different-Phenotype (%) [3]: 86%
Total Cell Count [3]: 101
Population Apoptotic (%) [4]: 100%
Population Fragmented Nuclei (%) [4]: 9%
Population Healthy Nuclei (%) [4]: 74%
Population Hoechst High Intensity Objects (%) [4]: 10%
Population Membrane Permeable-Phenotype (%) [4]: 40%
Population Mitochondria Different-Phenotype (%) [4]: 96%
Population Mitotic Cells (%) [4]: 0%
Population Normal (%) [4]: 89%
Population Pyknosed Nuclei (%) [4]: 16%
Population Tubulin-Different-Phenotype (%) [4]: 96%
Total Cell Count [4]: 63
Population Apoptotic (%) [5]: 64%
Population Fragmented Nuclei (%) [5]: 25%
Population Healthy Nuclei (%) [5]: 36%
Population Hoechst High Intensity Objects (%) [5]: 7%
Population Membrane Permeable-Phenotype (%) [5]: 26%
Population Mitochondria Different-Phenotype (%) [5]: 17%
Population Mitotic Cells (%) [5]: 35%
Population Normal (%) [5]: 92%
Population Pyknosed Nuclei (%) [5]: 38%
Population Tubulin-Different-Phenotype (%) [5]: 86%
Total Cell Count [5]: 156
Population Apoptotic (%) [6]: 80%
Population Fragmented Nuclei (%) [6]: 4%
Population Healthy Nuclei (%) [6]: 87%
Population Hoechst High Intensity Objects (%) [6]: 13%
Population Membrane Permeable-Phenotype (%) [6]: 7%
Population Mitochondria Different-Phenotype (%) [6]: 22%
Population Mitotic Cells (%) [6]: 20%
Population Normal (%) [6]: 86%
Population Pyknosed Nuclei (%) [6]: 8%
Population Tubulin-Different-Phenotype (%) [6]: 18%
Total Cell Count [6]: 82
Population Apoptotic (%) [7]: 70%
Population Fragmented Nuclei (%) [7]: 24%
Population Healthy Nuclei (%) [7]: 34%
Population Hoechst High Intensity Objects (%) [7]: 11%
Population Membrane Permeable-Phenotype (%) [7]: 41%
Population Mitochondria Different-Phenotype (%) [7]: 58%
Population Mitotic Cells (%) [7]: 29%
Population Normal (%) [7]: 88%
Population Pyknosed Nuclei (%) [7]: 41%
Population Tubulin-Different-Phenotype (%) [7]: 87%
Total Cell Count [7]: 102
Population Apoptotic (%) [8]: 81%
Population Fragmented Nuclei (%) [8]: 11%
Population Healthy Nuclei (%) [8]: 64%
Population Hoechst High Intensity Objects (%) [8]: 4%
Population Membrane Permeable-Phenotype (%) [8]: 37%
Population Mitochondria Different-Phenotype (%) [8]: 96%
Population Mitotic Cells (%) [8]: 18%
Population Normal (%) [8]: 95%
Population Pyknosed Nuclei (%) [8]: 24%
Population Tubulin-Different-Phenotype (%) [8]: 96%
Total Cell Count [8]: 72
Population Apoptotic (%) [9]: 79%
Population Fragmented Nuclei (%) [9]: 36%
Population Healthy Nuclei (%) [9]: 22%
Population Hoechst High Intensity Objects (%) [9]: 6%
Population Membrane Permeable-Phenotype (%) [9]: 14%
Population Mitochondria Different-Phenotype (%) [9]: 25%
Population Mitotic Cells (%) [9]: 20%
Population Normal (%) [9]: 93%
Population Pyknosed Nuclei (%) [9]: 41%
Population Tubulin-Different-Phenotype (%) [9]: 85%
Total Cell Count [9]: 127
Population Apoptotic (%) [10]: 75%
Population Fragmented Nuclei (%) [10]: 55%
Population Healthy Nuclei (%) [10]: 29%
Population Hoechst High Intensity Objects (%) [10]: 8%
Population Membrane Permeable-Phenotype (%) [10]: 26%
Population Mitochondria Different-Phenotype (%) [10]: 26%
Population Mitotic Cells (%) [10]: 25%
Population Normal (%) [10]: 91%
Population Pyknosed Nuclei (%) [10]: 15%
Population Tubulin-Different-Phenotype (%) [10]: 69%
Total Cell Count [10]: 86
Population Apoptotic (%) [11]: 73%
Population Fragmented Nuclei (%) [11]: 28%
Population Healthy Nuclei (%) [11]: 25%
Population Hoechst High Intensity Objects (%) [11]: 15%
Population Membrane Permeable-Phenotype (%) [11]: 28%
Population Mitochondria Different-Phenotype (%) [11]: 57%
Population Mitotic Cells (%) [11]: 26%
Population Normal (%) [11]: 84%
Population Pyknosed Nuclei (%) [11]: 46%
Population Tubulin-Different-Phenotype (%) [11]: 71%
Total Cell Count [11]: 97
Population Apoptotic (%) [12]: 93%
Population Fragmented Nuclei (%) [12]: 10%
Population Healthy Nuclei (%) [12]: 61%
Population Hoechst High Intensity Objects (%) [12]: 16%
Population Membrane Permeable-Phenotype (%) [12]: 5%
Population Mitochondria Different-Phenotype (%) [12]: 85%
Population Mitotic Cells (%) [12]: 6%
Population Normal (%) [12]: 83%
Population Pyknosed Nuclei (%) [12]: 27%
Population Tubulin-Different-Phenotype (%) [12]: 85%
Total Cell Count [12]: 66
